Experiments:
Type in all cases: functional
[1] = system: Rattus norvegicus; assay: Antiallergic activity by rat passive cutaneous anaphylaxis (PCA) assay when administered iv.;value ranges between (0.06-0.4)
Outline: (§1)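 Male rats sensitized by id injection of diluted rat anti-ovalbumin reaginic serum (0.1 mL each side of shaved back). 24 h later, compound in saline was mixed with 5 mg ovalbumin in 0.5 mL 2% Evans Blue and given iv at 1 mL/kg. Blued-spot diameters were read 30 min later. Six rats per group; ED50 is 50% area reduction versus control, with 95% confidence limits.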

[2] = system: Rattus norvegicus; assay: Antiallergic activity by rat passive cutaneous anaphylaxis (PCA) assay when administered per orally.;value ranges between (1.0-4.1.); conditions: po
Outline: (§2)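 Rats were passively sensitized intradermally with diluted reaginic anti-ovalbumin serum 24 h before challenge. Compound was suspended in 1% acacia and dosed by oral feeding needle at 1 mL/kg. After 20-30 min, rats were challenged with 0.02 mg ovalbumin in 0.5 mL 2% Evans Blue. Blued areas were measured 30 min after challenge. Six rats per dose; ED50 is 50% area reduction from control, with 95% confidence limits.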

[3] = system: Rattus norvegicus; assay: Antiallergic activity by rat passive cutaneous anaphylaxis (PCA) assay when administered per orally;value ranges between (2.0-5.0.); conditions: po; outline: as §2
[4] = system: Rattus norvegicus; assay: antiallergic activity by rat passive cutaneous anaphylaxis (PCA) assay when administered iv; outline: as §1
[5] = system: Rattus norvegicus; assay: Antiallergic activity by rat passive cutaneous anaphylaxis (PCA) assay when administered perorally.; conditions: po; outline: as §2
[6] = system: Rattus norvegicus; assay: Antiallergic activity by rat passive cutaneous anaphylaxis (PCA) assay when administered per orally;value ranges between (0.64-6.67).; conditions: po; outline: as §2
[7] = system: Rattus norvegicus; assay: Antiallergic activity by rat passive cutaneous anaphylaxis (PCA) assay when administered iv.;value ranges between (0.2-1.8.); outline: as §1
[8] = system: Rattus norvegicus; assay: Antiallergic activity by rat passive cutaneous anaphylaxis (PCA) assay when administered perorally; value ranges between (2.9-15.4); conditions: po; outline: as §2
[9] = system: Rattus norvegicus; assay: Antiallergic activity by rat passive cutaneous anaphylaxis (PCA) assay when administered per orally;value ranges between (1.5-9.0).; conditions: po; outline: as §2
[10] = system: Rattus norvegicus; assay: Antiallergic activity by rat passive cutaneous anaphylaxis (PCA) assay when administered per orally;value ranges between (0.11-0.75.); conditions: po; outline: as §2
[11] = system: Rattus norvegicus; assay: Antiallergic activity by rat passive cutaneous anaphylaxis (PCA) assay when administered iv;value ranges between 0.02-0.07; outline: as §1
[12] = system: Rattus norvegicus; assay: Antiallergic activity by rat passive cutaneous anaphylaxis (PCA) assay when administered per orally;value ranges between (0.32-1.04); conditions: po; outline: as §2

COc1cccc(-c2csc(NC(=O)C(=O)O)n2)c1
ED50 [1]: 0.16 mg/kg
ED50 [2]: 2.1 mg/kg

CCOC(=O)C(=O)Nc1nc(-c2ccc(N3CCCCC3)cc2)cs1
ED50 [3]: 3.2 mg/kg

O=C(O)C(=O)Nc1nc(-c2ccccc2)cs1
ED50 [4]: > 3 mg/kg
ED50 [5]: ~1 mg/kg

COc1cc(-c2csc(NC(=O)C(=O)O)n2)ccc1O.NCCO
ED50 [4]: < 0.1 mg/kg
ED50 [6]: 2.1 mg/kg

NCCO.O=C(O)C(=O)Nc1nc(-c2ccccc2O)cs1
ED50 [7]: 0.62 mg/kg
ED50 [8]: 6.7 mg/kg

CCOC(=O)C(=O)Nc1nc(-c2ccc(O)cc2C)cs1
ED50 [9]: 3.7 mg/kg

CCOC(=O)C(=O)Nc1nc(-c2ccc(NC(C)=O)cc2)cs1
ED50 [10]: 0.29 mg/kg

NCCO.O=C(O)C(=O)Nc1nc(-c2ccc3c(c2)OCCO3)cs1
ED50 [11]: 0.039 mg/kg
ED50 [12]: 0.6 mg/kg

Source: ChEMBL document CHEMBL1122270, “N-(4-substituted-thiazolyl)oxamic acid derivatives, a new series of potent, orally active antiallergy agents” (1983)
